Screens as filed in PubChem BioAssay.
The list is not random: actives were taken first. Their share in the collection is about 5.9%.
Pyk2 oligo antag: blocks oligomerization of human Pyk2 in cells | Q293 cells, Pyk2 FERM NanoBiT luminescence; hits give low values | AID 1347419 | 99,000 tested, 0.83% active | z-score (the deposit names both 25 µM and 10 µM) | Q14289;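 active means Z-score of -3 or lower, scaled per plate to the spread of control and sample wells; inactive means z-score above -3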;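 further: negative z-score means lost luminescence so less FERM oligomerization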
Target sequence (Q14289 whole entry, looked up): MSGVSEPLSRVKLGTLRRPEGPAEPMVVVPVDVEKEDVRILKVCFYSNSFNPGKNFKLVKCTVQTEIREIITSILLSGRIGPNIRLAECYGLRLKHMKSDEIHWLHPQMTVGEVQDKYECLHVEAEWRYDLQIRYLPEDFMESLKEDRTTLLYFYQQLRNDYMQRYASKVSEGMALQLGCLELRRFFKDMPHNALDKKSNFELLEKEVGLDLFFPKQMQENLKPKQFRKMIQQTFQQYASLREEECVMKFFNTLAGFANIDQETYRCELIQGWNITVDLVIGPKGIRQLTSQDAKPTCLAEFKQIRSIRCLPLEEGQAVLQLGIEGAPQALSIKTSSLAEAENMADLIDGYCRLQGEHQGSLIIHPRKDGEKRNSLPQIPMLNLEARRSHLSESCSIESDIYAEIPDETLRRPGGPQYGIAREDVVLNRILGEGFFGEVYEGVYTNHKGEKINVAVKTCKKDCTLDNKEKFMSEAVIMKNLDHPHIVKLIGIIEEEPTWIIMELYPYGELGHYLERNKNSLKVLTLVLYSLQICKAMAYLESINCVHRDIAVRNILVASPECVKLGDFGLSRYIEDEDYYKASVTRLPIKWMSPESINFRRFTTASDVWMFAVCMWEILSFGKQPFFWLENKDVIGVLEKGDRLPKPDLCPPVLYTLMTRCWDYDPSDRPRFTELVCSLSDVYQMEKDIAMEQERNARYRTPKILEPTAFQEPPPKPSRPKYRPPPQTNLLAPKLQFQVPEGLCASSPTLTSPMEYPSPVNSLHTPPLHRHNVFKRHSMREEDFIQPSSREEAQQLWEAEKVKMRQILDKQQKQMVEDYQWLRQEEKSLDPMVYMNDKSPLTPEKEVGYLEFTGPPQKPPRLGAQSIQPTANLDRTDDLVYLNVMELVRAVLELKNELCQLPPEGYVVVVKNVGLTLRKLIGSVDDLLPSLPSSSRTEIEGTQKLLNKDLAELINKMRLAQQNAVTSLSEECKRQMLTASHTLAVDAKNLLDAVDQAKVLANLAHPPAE
Fibroblast inh: blocks proliferation of human lung fibroblasts. LL 47 human lung fibroblast viability, ATP luminescence; hits give low values. viability, % at 10 µM. 85,000 tested, 1.1% active;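 active means viability at or below 50% in the single dose screen; inactive means viability above 50%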;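 further: compound exposure lasted 72 h before the ATP readout; 100% = median luminescence of untreated cell-only wells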
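Material: human lung fibroblast line LL 47, low passage; Evaluation: viability percentage against median untreated-cell control; Buffer or medium: 15% FBS in IMEM; Incubation: 72 h compound exposure at 37 °C after overnight plating; Dosing: 0.1% DMSO in all compound wells; Measured by: CellTiter-Glo luminescence.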
MT1-MMP txn act: MT1-MMP promoter transcription activation. HT1080 MT1-MMP promoter luciferase reporter, luminescence, overnight; hits give high values. activation factor at 10 µM. 86,000 tested, 0.16% active;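 active means activation factor of at least 2 for MT1-MMP transcription at 10 µM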
HUVEC prolif 384: human endothelial cell proliferation inhibition; viability, % at 10 µM (by protocol); HUVEC proliferation, CellTiter-Glo luminescence, 72 h; hits give low values; 86,000 tested, 1.1% active;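 active means viability at or below 30%; inactive means viability above 30%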;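 further: 100% = median luminescence of DMSO-only cell control wells on each plate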
Jurkat tox 60K: cytotoxicity toward Jurkat cells; Jurkat E6.1 viability, ATP luminescence, 48 h; inhibition, % at 4 µM; 56,000 tested, 1.2% active; AID 463;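 active means inhibition above the mean inhibition of all tested compounds plus 3 SD, cut at about 28% in these data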
H69AR inhibit: growth inhibitors of human H69AR lung tumor cells; AID 598; viability, % at 10 µM; 85,000 tested, 6% active; H69AR lung tumor viability, ATP luminescence, 72 h; hits give low values;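 active means viability at or below 40%; inactive means viability above 40%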;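 further: multidrug resistant small cell line overexpressing MRP-1 efflux transporter; 100% = mean luminescence of untreated control wells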
* = called active by the depositor; . = not tested or not shown.

SMILES	Pyk2 oligo antag	Fibroblast inh	MT1-MMP txn act	HUVEC prolif 384	Jurkat tox 60K	H69AR inhibit
Cc1cc(NCC2CCCO2)n2c(nc3ccccc32)c1C#N (centres undefined)	-0.56	102	1.1	88	.	65
Cc1nc(NCc2ccc3c(c2)OCO3)c2nnn(Cc3ccccc3)c2n1	0.22	47*	1.1	50	-2	53
CC1Cc2ccccc2N1C(=O)C1CCCN(S(=O)(=O)c2cccc3cccnc23)C1 (centres undefined)	.	82	1	80	7	37*
CCOC(=O)c1nn(-c2ccccc2F)c(-c2ccccc2)c1C(=O)c1ccccc1	-4*	.	.	.	.	.
COc1ccc(C2=CC(c3ccc(F)cc3)n3nnnc3N2)cc1 (centres undefined)	-0.88	98	1.5	101	-12	68
CCOC(=O)c1c(NC(=O)c2nn(CC)cc2Br)c(C#N)nn1-c1ccccc1	-1.5	93	1.1	81	8	40*
COc1ccc(CC(=O)Nc2ccc(-c3noc(-c4cc(OC)c(OC)c(OC)c4)n3)cc2)cc1	1.5	98	1.2	57	.	21*
C=C(C)COc1ccc(-c2[nH]ncc2Oc2cccc(OC)c2)c(O)c1	-3.6*	55	1.3	5.2*	-9	1.3*
CCCCOc1ccc(CC(=O)NO)cc1	.	94	1.1	89	.	4.8*
COc1cccc(-n2c(SCC(=O)Nc3cc(C)on3)nc3c([nH]c4ccccc43)c2=O)c1	.	78	1.3	79	5	92
COc1cccc(-c2nnc(Nc3nc4c(F)cccc4s3)o2)c1	-0.65	87	0.9	16*	8	50
CC(C)(C)NC(=O)CSc1nccn1Cc1ccccc1	-0.01	100	1	99	-14	102
CN(C)S(=O)(=O)c1cccc(N=c2scc(-c3ccc4c(c3)NC(=O)CO4)n2CC2CCCO2)c1 (centres undefined)	0.73	93	1.4	64	.	34*
Cc1ccc(NC(=O)C2=C(O)CCn3c2nc2ccccc23)cc1	-0.71	84	1.4	93	.	26*
CCOc1ccc(S(=O)(=O)NCc2ccc(OC)cc2)c2cccnc12	.	107	1.2	86	.	98
Oc1ccc(Nc2nc(NCC3CCCO3)c3ccccc3n2)cc1 (centres undefined)	-0.79	86	1.1	35	8	37*
C=CCn1c(SCC(=O)Nc2ccccc2C)nc2sc(C)c(C)c2c1=O	0.29	93	0.9	83	.	31*
CCOc1ccc(S(=O)(=O)NCc2ccncc2)cc1	0.36	106	1.1	69	.	84
COc1cccc(C(=O)/C=C/c2ccc(SC)cc2)c1	-0.12	.	.	.	.	.
CCCCN(CC)c1nc(-c2ccncc2)nc2ccccc12	-1.9	79	1.1	56	.	20*
COCn1c(COc2ccc3ccccc3c2)nc2ccccc21	-2	97	2.3*	99	.	87
O=C(Nc1cccnc1)c1ccc(Oc2ccccc2)cc1	-0.07	11*	0.8	98	-7	95
O=C(c1ccco1)N1CCN(CC(=O)N2CCCc3c2c(=O)oc2ccc(O)cc32)CC1	.	106	0.9	107	-2	94
COC(=O)c1ccc(-c2cc(C(=O)O)c3cc4c(cc3n2)OCCO4)cc1	-0.73	97	1.3	87	2	81
COc1ccc(Oc2ccc3c(C(F)(F)F)cc(C(F)(F)F)nc3n2)cc1	-0.55	.	.	.	.	.
SMILES	Pyk2 oligo antag	Fibroblast inh	MT1-MMP txn act	HUVEC prolif 384	Jurkat tox 60K	H69AR inhibit
Cc1csc(NC(=O)c2cccn2C)n1	0.6	102	1.3	92	.	91
CC(C)c1ccc(NC(=O)N(CCc2nc3ccccc3[nH]2)C2CCCC2)cc1	-1.8	81	1.2	44	.	32*
CCc1ccc(C2=CC(c3cc(Br)ccc3F)n3ncnc3N2)cc1 (centres undefined)	-2	58	0.9	58	.	18*
CCOC(=O)c1cnc(-n2nc(C)cc2C)nc1Nc1ccc(OC)cc1	-1	.	.	.	.	.
O=C1CC(SC(=Nc2ccccc2)Nc2ccccc2)C(=O)N1c1cccc2ccccc12 (centres undefined)	-3*	.	.	.	.	.
CC(=O)Oc1ccccc1N1C(=O)c2ccc(C(=O)O)cc2C1=O	1.4	94	1.2	88	6	99
COc1ccc2c(c1OC)C(=O)N1c3ccccc3C(=O)N(c3ccccc3F)C21 (centres undefined)	-0.95	98	0.9	65	.	3.7*
CCC/C=C(\CCC)C(NS(=O)(=O)c1ccc(Cl)cc1)c1ccc(C(=O)OC)cc1 (centres undefined)	.	.	1.3	.	.	.
COc1ccc(Cl)cc1NC(=O)N(C)Cc1c(C)nn(C)c1C	-0.79	97	1	90	0	86
O=C(CCNC(=O)c1ccccc1)Oc1ccc([N+](=O)[O-])cc1	-0.13	.	.	.	.	.
CCOC(=O)c1sc(NC(=O)CSc2nc(C)cc(C)n2)c(C#N)c1C	-0.78	90	1.2	94	.	94
COC(=O)c1ccc2c(=O)n(CCN3CCOCC3)c(SCC(=O)NC3CCCCC3)nc2c1	.	107	1.1	109	2	90
Cc1cc2c(N=O)c(NO)ccc2[nH]1	0.49	1.9*	0.8	60	75*	.
CC(/C=N/NC(=O)c1ccc(Br)cc1)=C\c1ccccc1	-0.27	93	1.1	60	.	83
N#Cc1ccccc1NC(=O)CSc1nnc(-c2ccccc2O)n1-c1ccccc1	-1.4	90	1	84	6	33*
COc1cccc(-c2nnc(NC(C)=O)o2)c1	.	98	1.1	100	-1	102
CCN1CCN(c2nc(-c3ccccn3)nc3ccccc23)CC1	0.74	87	1.3	90	.	62
COc1ccc(C2CC(=O)N3CN(c4ccccc4F)CSC3=C2C#N)cc1OC (centres undefined)	.	97	1.1	98	14	90
O=C(Nc1sc2c(c1C(=O)NCc1ccco1)CCCC2)c1ccc2c(c1)OCO2	-1.4	109	1.8	89	12	79
CCN(CC)C(=O)c1sc(NC(=O)C(Sc2ccccc2)c2ccccc2)c(C(=O)OC(C)C)c1C (centres undefined)	-1.6	.	.	.	.	.
O=C1c2ccccc2-c2ncnc3cccc1c23	.	109	0.9	54	-6	62
C1CCC(c2nn3c(-c4n[nH]c5c4CCC5)nnc3s2)CC1	-0.48	92	0.9	92	6	58
CC1CN(c2nc3c(c(=O)[nH]c(=O)n3C)n2Cc2ccccc2F)CC(C)O1 (centres undefined)	0	95	1.1	95	.	83
C=CCN(CC=C)c1cnn(-c2nc3ccccc3[nH]2)c(=O)c1Cl	-1.3	.	.	.	.	.
COc1ccc(CCNC(=O)c2cc(-c3cc(C)c(C)cc3O)n[nH]2)cc1OC	-1.9	101	1.1	94	12	29*
O=C(/C=C/Nc1ccccc1)c1ccccc1	-1.1	99	1.2	80	.	95
